Data as given in ChEMBL document CHEMBL5058577, “EUbOPEN Chemogenomics Library 2 (Multiplex)” (2022).

Tested on: Fibroblast
Assay: Multiplex assay against human fibroblast
Format: toxicity, cell-based
Procedure, shortened: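 Live cells were stained at seeding with Hoechst33342, BioTracker Green Microtubule Cytoskeleton Dye, MitoTracker Red and Annexin V Alexa Fluor 680. Following compound addition, they were imaged on a CQ1 microscope at 37°C and 5% CO2 and gated by CellPathfinder machine learning into Hoechst high-intensity objects or normal cells, with normal cells split into healthy, pyknosed or fragmented nuclei and pyknosed cells into mitotic or apoptotic. Tubulin, mitochondrial-mass and membrane-permeability phenotypes are per cents of healthy-nucleus cells.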

[1] = 12 h, 1 µM, compound concentration 1 uM, replicate 1
[2] = 12 h, 1 µM, compound concentration 1 uM, replicate 2
[3] = 12 h, 10 µM, compound concentration 10 uM, replicate 1
[4] = 12 h, 10 µM, compound concentration 10 uM, replicate 2
[5] = 24 h, 1 µM, compound concentration 1 uM, replicate 1
[6] = 24 h, 1 µM, compound concentration 1 uM, replicate 2
[7] = 24 h, 10 µM, compound concentration 10 uM, replicate 1
[8] = 24 h, 10 µM, compound concentration 10 uM, replicate 2
[9] = 48 h, 1 µM, compound concentration 1 uM, replicate 1
[10] = 48 h, 1 µM, compound concentration 1 uM, replicate 2
[11] = 48 h, 10 µM, compound concentration 10 uM, replicate 1
[12] = 48 h, 10 µM, compound concentration 10 uM, replicate 2

N#Cc1c(N)nc(SCc2csc(-c3ccc(Cl)cc3)n2)c(C#N)c1-c1ccc(OCCO)cc1 [CAPADENOSON]
Population Apoptotic (%) [1]: 43%
Population Fragmented Nuclei (%) [1]: 8%
Population Healthy Nuclei (%) [1]: 80%
Population Hoechst High Intensity Objects (%) [1]: 2%
Population Membrane Permeable-Phenotype (%) [1]: 0%
Population Mitochondria Different-Phenotype (%) [1]: 10%
Population Mitotic Cells (%) [1]: 56%
Population Normal (%) [1]: 97%
Population Pyknosed Nuclei (%) [1]: 11%
Population Tubulin-Different-Phenotype (%) [1]: 38%
Total Cell Count [1]: 139
Population Apoptotic (%) [2]: 27%
Population Fragmented Nuclei (%) [2]: 30%
Population Healthy Nuclei (%) [2]: 43%
Population Hoechst High Intensity Objects (%) [2]: 1%
Population Membrane Permeable-Phenotype (%) [2]: 5%
Population Mitochondria Different-Phenotype (%) [2]: 11%
Population Mitotic Cells (%) [2]: 72%
Population Normal (%) [2]: 98%
Population Pyknosed Nuclei (%) [2]: 25%
Population Tubulin-Different-Phenotype (%) [2]: 55%
Total Cell Count [2]: 157
Population Apoptotic (%) [3]: 31%
Population Fragmented Nuclei (%) [3]: 23%
Population Healthy Nuclei (%) [3]: 50%
Population Hoechst High Intensity Objects (%) [3]: 1%
Population Membrane Permeable-Phenotype (%) [3]: 0%
Population Mitochondria Different-Phenotype (%) [3]: 10%
Population Mitotic Cells (%) [3]: 68%
Population Normal (%) [3]: 98%
Population Pyknosed Nuclei (%) [3]: 25%
Population Tubulin-Different-Phenotype (%) [3]: 80%
Total Cell Count [3]: 172
Population Apoptotic (%) [4]: 41%
Population Fragmented Nuclei (%) [4]: 41%
Population Healthy Nuclei (%) [4]: 29%
Population Hoechst High Intensity Objects (%) [4]: 8%
Population Membrane Permeable-Phenotype (%) [4]: 20%
Population Mitochondria Different-Phenotype (%) [4]: 14%
Population Mitotic Cells (%) [4]: 58%
Population Normal (%) [4]: 91%
Population Pyknosed Nuclei (%) [4]: 29%
Population Tubulin-Different-Phenotype (%) [4]: 97%
Total Cell Count [4]: 128
Population Apoptotic (%) [5]: 72%
Population Fragmented Nuclei (%) [5]: 11%
Population Healthy Nuclei (%) [5]: 80%
Population Hoechst High Intensity Objects (%) [5]: 1%
Population Membrane Permeable-Phenotype (%) [5]: 0%
Population Mitochondria Different-Phenotype (%) [5]: 5%
Population Mitotic Cells (%) [5]: 27%
Population Normal (%) [5]: 98%
Population Pyknosed Nuclei (%) [5]: 8%
Population Tubulin-Different-Phenotype (%) [5]: 34%
Total Cell Count [5]: 139
Population Apoptotic (%) [6]: 48%
Population Fragmented Nuclei (%) [6]: 35%
Population Healthy Nuclei (%) [6]: 44%
Population Hoechst High Intensity Objects (%) [6]: 4%
Population Membrane Permeable-Phenotype (%) [6]: 6%
Population Mitochondria Different-Phenotype (%) [6]: 20%
Population Mitotic Cells (%) [6]: 51%
Population Normal (%) [6]: 95%
Population Pyknosed Nuclei (%) [6]: 20%
Population Tubulin-Different-Phenotype (%) [6]: 71%
Total Cell Count [6]: 148
Population Apoptotic (%) [7]: 38%
Population Fragmented Nuclei (%) [7]: 26%
Population Healthy Nuclei (%) [7]: 52%
Population Hoechst High Intensity Objects (%) [7]: 2%
Population Membrane Permeable-Phenotype (%) [7]: 0%
Population Mitochondria Different-Phenotype (%) [7]: 26%
Population Mitotic Cells (%) [7]: 61%
Population Normal (%) [7]: 97%
Population Pyknosed Nuclei (%) [7]: 20%
Population Tubulin-Different-Phenotype (%) [7]: 67%
Total Cell Count [7]: 179
Population Apoptotic (%) [8]: 41%
Population Fragmented Nuclei (%) [8]: 43%
Population Healthy Nuclei (%) [8]: 28%
Population Hoechst High Intensity Objects (%) [8]: 6%
Population Membrane Permeable-Phenotype (%) [8]: 17%
Population Mitochondria Different-Phenotype (%) [8]: 25%
Population Mitotic Cells (%) [8]: 58%
Population Normal (%) [8]: 93%
Population Pyknosed Nuclei (%) [8]: 27%
Population Tubulin-Different-Phenotype (%) [8]: 94%
Total Cell Count [8]: 131
Population Apoptotic (%) [9]: 88%
Population Fragmented Nuclei (%) [9]: 16%
Population Healthy Nuclei (%) [9]: 77%
Population Hoechst High Intensity Objects (%) [9]: 2%
Population Membrane Permeable-Phenotype (%) [9]: 0%
Population Mitochondria Different-Phenotype (%) [9]: 7%
Population Mitotic Cells (%) [9]: 11%
Population Normal (%) [9]: 97%
Population Pyknosed Nuclei (%) [9]: 6%
Population Tubulin-Different-Phenotype (%) [9]: 37%
Total Cell Count [9]: 147
Population Apoptotic (%) [10]: 69%
Population Fragmented Nuclei (%) [10]: 38%
Population Healthy Nuclei (%) [10]: 43%
Population Membrane Permeable-Phenotype (%) [10]: 6%
Population Mitochondria Different-Phenotype (%) [10]: 12%
Population Mitotic Cells (%) [10]: 30%
Population Pyknosed Nuclei (%) [10]: 17%
Population Tubulin-Different-Phenotype (%) [10]: 60%
Total Cell Count [10]: 151
Population Apoptotic (%) [11]: 81%
Population Fragmented Nuclei (%) [11]: 32%
Population Healthy Nuclei (%) [11]: 53%
Population Hoechst High Intensity Objects (%) [11]: 2%
Population Membrane Permeable-Phenotype (%) [11]: 0%
Population Mitochondria Different-Phenotype (%) [11]: 32%
Population Mitotic Cells (%) [11]: 18%
Population Normal (%) [11]: 97%
Population Pyknosed Nuclei (%) [11]: 14%
Population Tubulin-Different-Phenotype (%) [11]: 78%
Total Cell Count [11]: 187
Population Apoptotic (%) [12]: 36%
Population Fragmented Nuclei (%) [12]: 57%
Population Healthy Nuclei (%) [12]: 29%
Population Hoechst High Intensity Objects (%) [12]: 0%
Population Membrane Permeable-Phenotype (%) [12]: 11%
Population Mitochondria Different-Phenotype (%) [12]: 30%
Population Mitotic Cells (%) [12]: 63%
Population Normal (%) [12]: 100%
Population Pyknosed Nuclei (%) [12]: 13%
Population Tubulin-Different-Phenotype (%) [12]: 95%
Total Cell Count [12]: 142

C[C@H]1[C@H]2CC[C@H]3[C@@H]4CC=C5C[C@@H](N(C)C)CC[C@]5(C)[C@H]4CC[C@]23CN1C [CONESSINE]
Population Apoptotic (%) [1]: 45%
Population Fragmented Nuclei (%) [1]: 15%
Population Healthy Nuclei (%) [1]: 73%
Population Hoechst High Intensity Objects (%) [1]: 1%
Population Membrane Permeable-Phenotype (%) [1]: 0%
Population Mitochondria Different-Phenotype (%) [1]: 8%
Population Mitotic Cells (%) [1]: 55%
Population Normal (%) [1]: 98%
Population Pyknosed Nuclei (%) [1]: 11%
Population Tubulin-Different-Phenotype (%) [1]: 19%
Total Cell Count [1]: 174
Population Apoptotic (%) [2]: 29%
Population Fragmented Nuclei (%) [2]: 33%
Population Healthy Nuclei (%) [2]: 41%
Population Hoechst High Intensity Objects (%) [2]: 2%
Population Membrane Permeable-Phenotype (%) [2]: 7%
Population Mitochondria Different-Phenotype (%) [2]: 2%
Population Mitotic Cells (%) [2]: 70%
Population Normal (%) [2]: 97%
Population Pyknosed Nuclei (%) [2]: 24%
Population Tubulin-Different-Phenotype (%) [2]: 46%
Total Cell Count [2]: 101
Population Apoptotic (%) [3]: 37%
Population Fragmented Nuclei (%) [3]: 26%
Population Healthy Nuclei (%) [3]: 60%
Population Hoechst High Intensity Objects (%) [3]: 3%
Population Membrane Permeable-Phenotype (%) [3]: 5%
Population Mitochondria Different-Phenotype (%) [3]: 10%
Population Mitotic Cells (%) [3]: 62%
Population Normal (%) [3]: 96%
Population Pyknosed Nuclei (%) [3]: 13%
Population Tubulin-Different-Phenotype (%) [3]: 32%
Total Cell Count [3]: 189
Population Apoptotic (%) [4]: 43%
Population Healthy Nuclei (%) [4]: 45%
Population Membrane Permeable-Phenotype (%) [4]: 8%
Population Mitochondria Different-Phenotype (%) [4]: 4%
Population Mitotic Cells (%) [4]: 56%
Population Pyknosed Nuclei (%) [4]: 28%
Population Tubulin-Different-Phenotype (%) [4]: 58%
Total Cell Count [4]: 110
Population Apoptotic (%) [5]: 43%
Population Fragmented Nuclei (%) [5]: 13%
Population Healthy Nuclei (%) [5]: 73%
Population Hoechst High Intensity Objects (%) [5]: 2%
Population Membrane Permeable-Phenotype (%) [5]: 1%
Population Mitochondria Different-Phenotype (%) [5]: 4%
Population Mitotic Cells (%) [5]: 56%
Population Normal (%) [5]: 97%
Population Pyknosed Nuclei (%) [5]: 13%
Population Tubulin-Different-Phenotype (%) [5]: 22%
Total Cell Count [5]: 175
Population Apoptotic (%) [6]: 40%
Population Fragmented Nuclei (%) [6]: 27%
Population Healthy Nuclei (%) [6]: 48%
Population Hoechst High Intensity Objects (%) [6]: 4%
Population Membrane Permeable-Phenotype (%) [6]: 13%
Population Mitochondria Different-Phenotype (%) [6]: 6%
Population Mitotic Cells (%) [6]: 59%
Population Normal (%) [6]: 95%
Population Pyknosed Nuclei (%) [6]: 24%
Population Tubulin-Different-Phenotype (%) [6]: 61%
Total Cell Count [6]: 95
Population Apoptotic (%) [7]: 64%
Population Fragmented Nuclei (%) [7]: 28%
Population Healthy Nuclei (%) [7]: 61%
Population Hoechst High Intensity Objects (%) [7]: 3%
Population Membrane Permeable-Phenotype (%) [7]: 1%
Population Mitochondria Different-Phenotype (%) [7]: 7%
Population Mitotic Cells (%) [7]: 35%
Population Normal (%) [7]: 96%
Population Pyknosed Nuclei (%) [7]: 9%
Population Tubulin-Different-Phenotype (%) [7]: 27%
Total Cell Count [7]: 190
Population Apoptotic (%) [8]: 36%
Population Healthy Nuclei (%) [8]: 39%
Population Hoechst High Intensity Objects (%) [8]: 2%
Population Membrane Permeable-Phenotype (%) [8]: 7%
Population Mitotic Cells (%) [8]: 63%
Population Normal (%) [8]: 97%
Population Pyknosed Nuclei (%) [8]: 32%
Population Tubulin-Different-Phenotype (%) [8]: 60%
Total Cell Count [8]: 106
Population Apoptotic (%) [9]: 50%
Population Fragmented Nuclei (%) [9]: 17%
Population Healthy Nuclei (%) [9]: 73%
Population Hoechst High Intensity Objects (%) [9]: 5%
Population Membrane Permeable-Phenotype (%) [9]: 0%
Population Mitochondria Different-Phenotype (%) [9]: 3%
Population Mitotic Cells (%) [9]: 50%
Population Normal (%) [9]: 94%
Population Pyknosed Nuclei (%) [9]: 9%
Population Tubulin-Different-Phenotype (%) [9]: 27%
Total Cell Count [9]: 178
Population Apoptotic (%) [10]: 47%
Population Fragmented Nuclei (%) [10]: 37%
Population Healthy Nuclei (%) [10]: 45%
Population Hoechst High Intensity Objects (%) [10]: 0%
Population Membrane Permeable-Phenotype (%) [10]: 17%
Population Mitochondria Different-Phenotype (%) [10]: 8%
Population Mitotic Cells (%) [10]: 52%
Population Normal (%) [10]: 99%
Population Pyknosed Nuclei (%) [10]: 16%
Population Tubulin-Different-Phenotype (%) [10]: 63%
Total Cell Count [10]: 104
Population Apoptotic (%) [11]: 66%
Population Fragmented Nuclei (%) [11]: 26%
Population Healthy Nuclei (%) [11]: 62%
Population Hoechst High Intensity Objects (%) [11]: 6%
Population Membrane Permeable-Phenotype (%) [11]: 0%
Population Mitochondria Different-Phenotype (%) [11]: 4%
Population Mitotic Cells (%) [11]: 33%
Population Normal (%) [11]: 93%
Population Pyknosed Nuclei (%) [11]: 10%
Population Tubulin-Different-Phenotype (%) [11]: 25%
Total Cell Count [11]: 190
Population Apoptotic (%) [12]: 27%
Population Fragmented Nuclei (%) [12]: 29%
Population Healthy Nuclei (%) [12]: 48%
Population Hoechst High Intensity Objects (%) [12]: 2%
Population Membrane Permeable-Phenotype (%) [12]: 8%
Population Mitochondria Different-Phenotype (%) [12]: 6%
Population Mitotic Cells (%) [12]: 72%
Population Normal (%) [12]: 97%
Population Pyknosed Nuclei (%) [12]: 22%
Population Tubulin-Different-Phenotype (%) [12]: 62%
Total Cell Count [12]: 102
